Converted amounts (≈) assume the structure as drawn.
Key:
[1] = test system: Mycolicibacterium smegmatis; assay: Antimycobacterial activity against Mycobacterium smegmatis MC2 by agar dilution method; type: functional
Summary of the method: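 Agar dilution on Middlebrook 7H11 agar supplemented with OADC, following an NCCLS-like procedure; MIC determined in duplicate against M. smegmatis ATCC 14468 (MC²).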

[2] = test system: Mycobacterium tuberculosis; assay: Antimycobacterial activity against Mycobacterium tuberculosis H37Rv by agar dilution method; type: functional
Summary of the method: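 MIC by agar dilution on Middlebrook 7H11 agar supplemented with OADC, following an NCCLS-like procedure, run in duplicate. The MDR-TB clinical isolate was resistant to isoniazid, rifampicin, ethambutol and ofloxacin.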

Vero = assay: Cytotoxicity against african green monkey Vero cells after 72 hrs by MTT assay; type: cell-based; conditions: Chlorocebus sabaeus
Summary of the method: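 Vero mammalian cells were exposed to compounds for 72 h, with testing at 62.5 µg/ml. Viability was read as cellular conversion of MTT to formazan (non-radioactive cell proliferation kit), and IC50 was reported.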

[3] = Inhibition of Mycobacterium smegmatis DNA gyrase supercoiling activity; set-up: species or system Mycolicibacterium smegmatis
Mus musculus [4] = assay: Phototoxicity in Swiss albino mouse assessed as erythema incidence at 140 mg/kg, po after 96 hrs of irradiation; type: organism-based; set-up: dose 140 mg/kg, route oral; conditions: in vivo
Summary of the method: (§1)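 Female Swiss albino mice (about 2 months, 20–25 g), fasted at least 18 h, received a single oral gavage of 140 mg/kg. Groups: six per group; lomefloxacin HCl 140 mg/kg; vehicle 0.5% aqueous sodium carboxymethylcellulose at 10 ml/kg. Mice were UV-irradiated for 4 h (about 18 J/cm²). Both ears were scored for erythema, edema and ear thickness (left/right averaged) pre-dose, at end of irradiation, and at about 24, 48, 72 and 96 h. Ear thickness change from baseline was tested by Student's t-tests.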

Mus musculus [5] = assay: Phototoxicity in Swiss albino mouse assessed as ear thickness at 140 mg/kg, po after 4 hrs of irradiation; type: organism-based; set-up: dose 140 mg/kg, route oral; conditions: in vivo; summary of the method: as §1
Mus musculus [6] = assay: (§2) Phototoxicity in Swiss albino mouse assessed as erythema incidence at 140 mg/kg, po after 48 hrs of irradiation; type: organism-based; set-up: dose 140 mg/kg, route oral; conditions: in vivo; summary of the method: as §1
Mus musculus [7] = assay: Phototoxicity in Swiss albino mouse assessed as erythema incidence at 140 mg/kg, po after 24 hrs of irradiation; type: organism-based; set-up: dose 140 mg/kg, route oral; conditions: in vivo; summary of the method: as §1
Mus musculus [8] = assay: Phototoxicity in Swiss albino mouse assessed as ear thickness at 140 mg/kg, po after 96 hrs of irradiation; type: organism-based; set-up: dose 140 mg/kg, route oral; conditions: in vivo; summary of the method: as §1
Mus musculus [9] = assay: Phototoxicity in Swiss albino mouse assessed as ear thickness at 140 mg/kg, po after 24 hrs of irradiation; type: organism-based; set-up: dose 140 mg/kg, route oral; conditions: in vivo; summary of the method: as §1
Mus musculus [10] = assay: Phototoxicity in Swiss albino mouse assessed as ear thickness at 140 mg/kg, po after 72 hrs of irradiation; type: organism-based; set-up: dose 140 mg/kg, route oral; conditions: in vivo; summary of the method: as §1
Mus musculus [11] = assay: Phototoxicity in Swiss albino mouse assessed as ear thickness at 140 mg/kg, po after 48 hrs of irradiation; type: organism-based; set-up: dose 140 mg/kg, route oral; conditions: in vivo; summary of the method: as §1
Mus musculus [12] = assay: Phototoxicity in Swiss albino mouse assessed as erythema incidence at 140 mg/kg, po after 4 hrs of irradiation; type: organism-based; set-up: dose 140 mg/kg, route oral; conditions: in vivo; summary of the method: as §1
Mus musculus [13] = assay: as §2; type: organism-based; set-up: dose 140 mg/kg, route oral; conditions: in vivo; summary of the method: as §1; remark: listed apart in the source

Structure (SMILES)	MIC [1]	MIC [2]	IC50 (Vero)	also measured
CN1CCN(c2cc3c(cc2F)c(=O)c(C(=O)O)c2sc4ccccc4n23)CC1c1ccccc1 (stereo not drawn)	103 µM (≈ 50 µg/mL)	12.8 µM (≈ 6.25 µg/mL)		
COc1cc2c(cc1OC)CN(c1cc3c(cc1F)c(=O)c(C(=O)O)c1sc4ccccc4n13)CC2	6.2 µM (≈ 3.13 µg/mL)	1.55 µM (≈ 0.782 µg/mL)	> 124 µM	
CC(C)(C)OC(=O)NC1C2CN(c3cc4c(cc3[N+](=O)[O-])c(=O)c(C(=O)O)c3sc5ccccc5n34)CC21 (stereo not drawn)	93.2 µM (≈ 50 µg/mL)	2.91 µM (≈ 1.56 µg/mL)	58.2 µM	
O=C(O)c1c(=O)c2cc([N+](=O)[O-])c(N3CCN(C(c4ccccc4)c4ccc(Cl)cc4)CC3)cc2n2c1sc1ccccc12 (stereo not drawn)	40 µM (≈ 25 µg/mL)	5.01 µM (≈ 3.13 µg/mL)	50 µM	
O=C(O)c1c(=O)c2cc([N+](=O)[O-])c(N3CCN(C(=O)c4ccco4)CC3)cc2n2c1sc1ccccc12	48.2 µM (≈ 25 µg/mL)	6.04 µM (≈ 3.13 µg/mL)		
COc1ccc(CC2C3=C(CCCC3)CCN2c2cc3c(cc2[N+](=O)[O-])c(=O)c(C(=O)O)c2sc4ccccc4n23)cc1 (stereo not drawn)	83.9 µM (≈ 50 µg/mL)	10.5 µM (≈ 6.25 µg/mL)		
O=C(O)c1c(=O)c2cc(F)c(N3CCSCC3)cc2n2c1sc1ccccc12	7.55 µM (≈ 3.13 µg/mL)	3.76 µM (≈ 1.56 µg/mL)		
O=C(O)c1c(=O)c2cc([N+](=O)[O-])c(N3CCC(O)(c4ccc(Cl)cc4)CC3)cc2n2c1sc1ccccc12	90.9 µM (≈ 50 µg/mL)	2.84 µM (≈ 1.56 µg/mL)	114 µM	
Cc1onc(-c2c(F)cccc2F)c1C(=O)N1CCN(c2cc3c(cc2[N+](=O)[O-])c(=O)c(C(=O)O)c2sc4ccccc4n23)CC1	77.5 µM (≈ 50 µg/mL)	4.85 µM (≈ 3.13 µg/mL)		
CC(C)(C)NC(=O)C1c2ccccc2CCN1c1cc2c(cc1F)c(=O)c(C(=O)O)c1sc3ccccc3n12 (stereo not drawn)	46 µM (≈ 25 µg/mL)	2.87 µM (≈ 1.56 µg/mL)	115 µM	
O=C(O)c1c(=O)c2cc(F)c(N3CCC(N4CCCCC4)CC3)cc2n2c1sc1ccccc12	6.53 µM (≈ 3.13 µg/mL)	0.39 µM (≈ 0.187 µg/mL)	130 µM	IC50 [3]: > 50 µg/mL
O=C(O)c1c(=O)c2cc([N+](=O)[O-])c(N3CCN(Cc4ccc5c(c4)OCO5)CC3)cc2n2c1sc1ccccc12	44.8 µM (≈ 25 µg/mL)	5.6 µM (≈ 3.13 µg/mL)	112 µM	
CN1CCN(c2cc3c(cc2[N+](=O)[O-])c(=O)c(C(=O)O)c2sc4ccccc4n23)CC1c1ccccc1 (stereo not drawn)	97.2 µM (≈ 50 µg/mL)	12.2 µM (≈ 6.25 µg/mL)		
COc1ccc(CC2C3=C(CCCC3)CCN2c2cc3c(cc2F)c(=O)c(C(=O)O)c2sc4ccccc4n23)cc1 (stereo not drawn)	44 µM (≈ 25 µg/mL)	5.5 µM (≈ 3.13 µg/mL)		
CC(C)(C)NC(=O)C1c2ccccc2CCN1c1cc2c(cc1[N+](=O)[O-])c(=O)c(C(=O)O)c1sc3ccccc3n12 (stereo not drawn)	43.8 µM (≈ 25 µg/mL)	2.73 µM (≈ 1.56 µg/mL)		
O=C(O)c1c(=O)c2cc([N+](=O)[O-])c(N3CCC(N4CCCCC4)CC3)cc2n2c1sc1ccccc12	98.7 µM (≈ 50 µg/mL)	3.08 µM (≈ 1.56 µg/mL)	61.7 µM	
CC(C)(C)OC(=O)NC1C2CN(c3cc4c(cc3F)c(=O)c(C(=O)O)c3sc5ccccc5n34)CC21 (stereo not drawn)	6.14 µM (≈ 3.13 µg/mL)	0.37 µM (≈ 0.189 µg/mL)	> 113 µM	IC50 [3]: 50 µg/mL (≈ 98.1 µM)
O=C(O)c1c(=O)c2cc(F)c(N3CCN(C(=O)c4ccco4)CC3)cc2n2c1sc1ccccc12	50.9 µM (≈ 25 µg/mL)	6.37 µM (≈ 3.13 µg/mL)		

Structure (SMILES)	MIC [1]	MIC [2]	IC50 (Vero)	also measured
O=C(O)c1c(=O)c2cc(F)c(N3CCC(n4c(=O)[nH]c5cc(Cl)ccc54)CC3)cc2n2c1sc1ccccc12	44.4 µM (≈ 25 µg/mL)	2.77 µM (≈ 1.56 µg/mL)		
O=C(O)c1c(=O)c2cc(F)c(N3CCC(O)(c4ccc(Cl)cc4)CC3)cc2n2c1sc1ccccc12	2.98 µM (≈ 1.56 µg/mL)	0.36 µM (≈ 0.188 µg/mL)	120 µM	Activity (Mus musculus [4]): Non-toxic; Activity (Mus musculus [5]): 0.32 mm; IC50 [3]: 40 µg/mL (≈ 76.5 µM); Activity (Mus musculus [6]): Non-toxic; Activity (Mus musculus [7]): Non-toxic; Activity (Mus musculus [8]): 0.3 mm; Activity (Mus musculus [9]): 0.31 mm; Activity (Mus musculus [10]): 0.32 mm; Activity (Mus musculus [11]): 0.29 mm; Activity (Mus musculus [12]): Non-toxic; Activity (Mus musculus [13]): Non-toxic
O=C(O)c1c(=O)c2cc(F)c(N3CCN(Cc4ccc5c(c4)OCO5)CC3)cc2n2c1sc1ccccc12	5.89 µM (≈ 3.13 µg/mL)	1.47 µM (≈ 0.781 µg/mL)	> 118 µM	
CCN(CC)C(=O)C1CCCN(c2cc3c(cc2[N+](=O)[O-])c(=O)c(C(=O)O)c2sc4ccccc4n23)C1 (stereo not drawn)	95.7 µM (≈ 50 µg/mL)	2.99 µM (≈ 1.56 µg/mL)	59.8 µM	
O=C(O)c1c(=O)c2cc([N+](=O)[O-])c(N3CCSCC3)cc2n2c1sc1ccccc12	113 µM (≈ 50 µg/mL)	7.09 µM (≈ 3.13 µg/mL)		
O=C(O)c1c(=O)c2cc([N+](=O)[O-])c(N3CCC(n4c(=O)[nH]c5cc(Cl)ccc54)CC3)cc2n2c1sc1ccccc12	84.8 µM (≈ 50 µg/mL)	5.31 µM (≈ 3.13 µg/mL)		
O=C(O)c1c(=O)c2cc([N+](=O)[O-])c(N3CCN(C(=O)C4COc5ccccc5O4)CC3)cc2n2c1sc1ccccc12 (stereo not drawn)	85.2 µM (≈ 50 µg/mL)	10.7 µM (≈ 6.25 µg/mL)		
O=C(O)c1c(=O)c2cc(F)c(N3CCN(C(=O)C4COc5ccccc5O4)CC3)cc2n2c1sc1ccccc12 (stereo not drawn)	2.79 µM (≈ 1.56 µg/mL)	1.39 µM (≈ 0.778 µg/mL)	112 µM	IC50 [3]: > 50 µg/mL
O=C(O)c1c(=O)c2cc([N+](=O)[O-])c(N3CCC4(CC3)OCCO4)cc2n2c1sc1ccccc12	104 µM (≈ 50 µg/mL)	1.62 µM (≈ 0.78 µg/mL)	130 µM	
CCn1cc(C(=O)O)c(=O)c2cc(F)c(N3CCNC(C)C3)c(F)c21 (stereo not drawn) [LOMEFLOXACIN]				Activity (Mus musculus [4]): Toxic; Activity (Mus musculus [5]): 0.4 mm; Activity (Mus musculus [6]): Toxic; Activity (Mus musculus [7]): Toxic; Activity (Mus musculus [8]): 0.6 mm; Activity (Mus musculus [9]): 0.48 mm; Activity (Mus musculus [10]): 0.64 mm; Activity (Mus musculus [11]): 0.53 mm; Activity (Mus musculus [12]): Toxic; Activity (Mus musculus [13]): Toxic
Cc1onc(-c2c(F)cccc2F)c1C(=O)N1CCN(c2cc3c(cc2F)c(=O)c(C(=O)O)c2sc4ccccc4n23)CC1	40.4 µM (≈ 25 µg/mL)	2.52 µM (≈ 1.56 µg/mL)		
CC1CN(c2cc3c(cc2[N+](=O)[O-])c(=O)c(C(=O)O)c2sc4ccccc4n23)CC(C)O1 (stereo not drawn)	110 µM (≈ 50 µg/mL)	6.9 µM (≈ 3.13 µg/mL)		
CC1CN(c2cc3c(cc2F)c(=O)c(C(=O)O)c2sc4ccccc4n23)CC(C)O1 (stereo not drawn)	29.3 µM (≈ 12.5 µg/mL)	7.34 µM (≈ 3.13 µg/mL)		
COc1cc2c(cc1OC)CN(c1cc3c(cc1[N+](=O)[O-])c(=O)c(C(=O)O)c1sc4ccccc4n13)CC2	47 µM (≈ 25 µg/mL)	1.47 µM (≈ 0.781 µg/mL)	118 µM	
O=C(O)c1c(=O)c2cc(F)c(N3CCN(C(c4ccccc4)c4ccc(Cl)cc4)CC3)cc2n2c1sc1ccccc12 (stereo not drawn)	10.4 µM (≈ 6.25 µg/mL)	2.61 µM (≈ 1.56 µg/mL)	104 µM	
O=C(O)c1c(=O)c2cc(F)c(N3CCC4(CC3)OCCO4)cc2n2c1sc1ccccc12	6.89 µM (≈ 3.13 µg/mL)	0.86 µM (≈ 0.391 µg/mL)	> 138 µM	Activity (Mus musculus [4]): Non-toxic; Activity (Mus musculus [5]): 0.3 mm; Activity (Mus musculus [6]): Non-toxic; Activity (Mus musculus [7]): Non-toxic; Activity (Mus musculus [8]): 0.3 mm; Activity (Mus musculus [9]): 0.31 mm; Activity (Mus musculus [10]): 0.28 mm; Activity (Mus musculus [11]): 0.3 mm; Activity (Mus musculus [12]): Non-toxic; Activity (Mus musculus [13]): Non-toxic
O=C(O)c1cn2c(n1)CN(c1cc3c(cc1[N+](=O)[O-])c(=O)c(C(=O)O)c1sc4ccccc4n13)CC2	98.2 µM (≈ 49.6 µg/mL)	1.54 µM (≈ 0.778 µg/mL)	124 µM	
O=C(O)c1cn2c(n1)CN(c1cc3c(cc1F)c(=O)c(C(=O)O)c1sc4ccccc4n13)CC2	52.2 µM (≈ 25 µg/mL)	3.26 µM (≈ 1.56 µg/mL)	> 131 µM	
